According to ChEMBL document CHEMBL4316593 (Eur J Med Chem, 2019):
Active and inactive are the calls of the source. The calls are words filed in the database; no cut-off is given here.

How the values were obtained:
[1] = Inhibition of RTK/PI3K/AKT/mTOR signaling in human U87 cells assessed as up regulation of ZNF395 gene expression at cytotoxic IC50 measured after 48 hrs relative to control; assay type: cell-based; conditions: U-87MG ATCC
[2] = Inhibition of RTK/PI3K/AKT/mTOR signaling in human U87 cells assessed as up regulation of phosphofructokinase, platelet gene expression at cytotoxic IC50 measured after 48 hrs relative to control; assay type: cell-based
[3] = system: U-87 MG; assay: Induction of oxidative stress in human U87 cells assessed as increase in redox level at cytotoxic IC50 measured after 5 hrs by H2DCFDA dye based fluorescence assay relative to control; assay type: functional, U-87MG ATCC
Summary of the method: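 Cells grown overnight, exposed to IC50 for 5 hrs at 37°C with negative, positive (H2O2) and blank controls, plus solvent baseline. Pelleted, loaded with 2 µM H2DCFDA for 30 min at 37°C, washed, resuspended in warm medium, 20 min at room temperature. Fluorescence read at ex 485/em 535 nm.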

[4] = Inhibition of RTK/PI3K/AKT/mTOR signaling in human U87 cells assessed as up regulation of SLC45A3 gene expression at cytotoxic IC50 measured after 48 hrs relative to control; assay type: cell-based; conditions: U-87MG ATCC
[5] = Inhibition of RTK/PI3K/AKT/mTOR signaling in human U87 cells assessed as up regulation of NCOR2 gene expression at cytotoxic IC50 measured after 48 hrs relative to control; assay type: cell-based; conditions: U-87MG ATCC
Summary of the method: (§1)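 Cells were exposed for 48hrs at 37°C in humidified 5% CO₂ to the compound at its previously determined IC₅₀, with Cisplatin at its IC₅₀ and an untreated negative control alongside. Each condition was run in triplicate. RNA was isolated from all samples by the same protocol. Genes were called differentially expressed by DESeq2 at q-value < 0.05 and fold change > 1.5.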

[6] = Inhibition of RTK/PI3K/AKT/mTOR signaling in human U87 cells assessed as up regulation of zinc finger protein 217 gene expression at cytotoxic IC50 measured after 48 hrs relative to control; assay type: cell-based; conditions: U-87MG ATCC
[7] = Inhibition of RTK/PI3K/AKT/mTOR signaling in human U87 cells assessed as up regulation of proline-serine-threonine phosphatase interacting protein 2 gene expression at cytotoxic IC50 measured after 48 hrs relative to control; assay type: cell-based; conditions: U-87MG ATCC
[8] = Inhibition of RTK/PI3K/AKT/mTOR signaling in human U87 cells assessed as up regulation of ETS variant 1 gene expression at cytotoxic IC50 measured after 48 hrs relative to control; assay type: cell-based; conditions: U-87MG ATCC; summary of the method: as §1
[9] = system: U-87 MG; assay: Induction of DNA damage in human U87 cells assessed as change in GADD45A gene expression at cytotoxic IC50 measured after 48 hrs […] relative to control; assay type: functional, U-87MG ATCC
Summary of the method: (§2)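 U87 expression profiling. Cells incubated 48hrs at 37°C, 5% CO₂ with the IC₅₀ concentration, alongside a cisplatin and an untreated control, in triplicate. RNA was isolated by one common protocol and profiled. DEGs were called with DESeq2 (q < 0.05, fold change > 1.5) and expressed as fold change versus untreated.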

[10] = system: U-87 MG; assay: Induction of DNA damage in human U87 cells assessed as change in PIDD1 gene expression at cytotoxic IC50 measured after 48 hrs […] relative to control; assay type: functional, U-87MG ATCC; summary of the method: as §2
[11] = system: LN-229; assay: Induction of apoptosis in human LN229 cells assessed as apoptotic cells at cytotoxic IC50 measured after 48 hrs by Annexin V-FITC/propidium iodide staining based flow cytometry (reference value: 29.3%); assay type: functional
[12] = Inhibition of RTK/PI3K/AKT/mTOR signaling in human U87 cells assessed as up regulation of INHBE gene expression at cytotoxic IC50 measured after 48 hrs relative to control; assay type: cell-based; conditions: U-87MG ATCC; summary of the method: as §1
[13] = system: U-87 MG; assay: Cell cycle arrest in human U87 cells assessed as change in PKMYT1 gene expression at cytotoxic IC50 measured after 48 hrs […] relative to control; assay type: functional, U-87MG ATCC; summary of the method: as §2
[14] = Inhibition of RTK/PI3K/AKT/mTOR signaling in human U87 cells assessed as up regulation of solute carrier family 12 member 9 gene expression at cytotoxic IC50 measured after 48 hrs relative to control; assay type: cell-based; conditions: U-87MG ATCC
[15] = system: U-87 MG; assay: Induction of DNA damage in human U87 cells assessed as change in CDKN1A gene expression at cytotoxic IC50 measured after 48 hrs […] relative to control; assay type: functional, U-87MG ATCC; summary of the method: as §2
[16] = Inhibition of RTK/PI3K/AKT/mTOR signaling in human U87 cells assessed as down regulation of MAP2 gene expression at cytotoxic IC50 measured after 48 hrs relative to control; assay type: cell-based; conditions: U-87MG ATCC; summary of the method: as §1
[17] = system: LN-229; assay: Cell cycle arrest in human LN229 cells assessed as accumulation at G1/S-phase at cytotoxic IC50 measured after 48 hrs by propidium iodide staining based fluorescence cell imaging analysis; assay type: functional
Summary of the method: (§3)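 Cell cycle by PI staining. Cells seeded at 1×10^6 and grown overnight at 37°C, 5% CO₂, then exposed for 48hrs at their IC₅₀ concentration, with DMSO and cisplatin controls. Cells were trypsinized, washed in cold PBS and fixed in 70% ethanol at 4°C for 30 min. They were stained with PI in Triton X-100/RNase for 15 min at 37°C and imaged by fluorescence microscopy. Reported as mean ± S.E.M of triplicates.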

[18] = system: U-87 MG; assay: Induction of apoptosis in human U87 cells assessed as change in PMAIP1 gene expression at cytotoxic IC50 measured after 48 hrs […] relative to control; assay type: functional, U-87MG ATCC
Summary of the method: (§4)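 U87 cells grown in MEM with 10% FBS at 37°C, 5% CO2. Cells exposed to IC50 of test compound for 48 hrs, alongside untreated and cisplatin controls, each condition in triplicate. RNA isolated and profiled; differential expression called with DESeq2 (q-value < 0.05, fold change > 1.5), fold change versus untreated.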

[19] = Inhibition of RTK/PI3K/AKT/mTOR signaling in human U87 cells assessed as down regulation of GPATCH11 gene expression at cytotoxic IC50 measured after 48 hrs relative to control; assay type: cell-based; conditions: U-87MG ATCC; summary of the method: as §4
[20] = Inhibition of RTK/PI3K/AKT/mTOR signaling in human U87 cells assessed as down regulation of ABCB8 gene expression at cytotoxic IC50 measured after 48 hrs relative to control; assay type: cell-based; conditions: U-87MG ATCC; summary of the method: as §4
[21] = system: U-87 MG; assay: Induction of DNA damage in human U87 cells assessed as change in TAOK3 gene expression at cytotoxic IC50 measured after 48 hrs […] relative to control; assay type: functional, U-87MG ATCC; summary of the method: as §4
[22] = system: U-87 MG; assay: Induction of apoptosis in human U87 cells assessed as change in ERN1 gene expression at cytotoxic IC50 measured after 48 hrs […] relative to control; assay type: functional, U-87MG ATCC; summary of the method: as §4
[23] = system: U-87 MG; assay: Induction of apoptosis in human U87 cells assessed as change in FOS gene expression at cytotoxic IC50 measured after 48 hrs […] relative to control; assay type: functional, U-87MG ATCC; summary of the method: as §4
[24] = Inhibition of RTK/PI3K/AKT/mTOR signaling in human U87 cells assessed as up regulation of RPL7L1 gene expression at cytotoxic IC50 measured after 48 hrs relative to control; assay type: cell-based; conditions: U-87MG ATCC; summary of the method: as §1
[25] = Inhibition of RTK/PI3K/AKT/mTOR signaling in human U87 cells assessed as down regulation of NXF1 gene expression at cytotoxic IC50 measured after 48 hrs relative to control; assay type: cell-based; conditions: U-87MG ATCC; summary of the method: as §1
[26] = system: LN-229; assay: Cell cycle arrest in human LN229 cells assessed as decrease in accumulation at S-phase at cytotoxic IC50 measured after 48 hrs by propidium iodide staining based fluorescence cell imaging analysis; assay type: functional; summary of the method: as §3

SMILES: CC(=O)C(=NNc1ccccc1C#N)C(C)=O
- log2FC [1]: 1.89
- log2FC [2]: 0.662
- Activity [3]: 9.5%
- log2FC [4]: 1.61
- log2FC [5]: 0.558
- log2FC [6]: 1.37
- log2FC [7]: 0.785
- log2FC [8]: 1.09
- fold change (FC) [9]: -0.9679
- fold change (FC) [10]: 2.467
- Activity [11]: 57.3%
- log2FC [12]: 2.96
- fold change (FC) [13]: 1.852
- log2FC [14]: 0.907
- fold change (FC) [15]: 1.296
- log2FC [16]: -1.55
- Activity [17]: Active
- log2FC [18]: 1.102
- log2FC [19]: -1.69
- log2FC [20]: -0.871
- fold change (FC) [21]: -1.929
- log2FC [22]: -1.369
- log2FC [23]: -3.569
- log2FC [24]: 0.536
- log2FC [25]: -1.44
- Activity [26]: Active
